# Diaphorase act: compounds boosting diaphorase resazurin reduction – biochemical, uHTS, resorufin fluorescence, counter-screen for diaphorase-coupled primary assays, primary screen; Diaphorase/resazurin coupled assay, 16 min; hits give high values; 1 = vehicle wells, 0 = NADH-free wells; activation factor at 20 µM; actives 0.005% (n = 190,000); AID 1229, 2008;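 active means diaphorase activity raised at least twofold by the compound at 20 µM; inactive means activation factor below 2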
#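 Measured by – red resorufin fluorescence at 544/590 nm excitation/emission · Test system – Clostridium kluyveri diaphorase, purified enzyme · Incubation – reaction time 16 min, room temperature · Buffer or medium – 50 mM HEPES pH 7.4 with 4.542 mM MgCl2, 0.005% Tween 20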
# PfGluPho inh: PfG6PD enzyme inhibitors, primary screen, biochemical, fluorescence intensity, uHTS; glucose-6-phosphate dehydrogenase-6-phosphogluconolactonase (Plasmodium falciparum 3D7); PfGluPho enzyme, NADPH resazurin-diaphorase fluorescence; inhibition, % at 20 µM; actives 0.78% (n = 350,000);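 active means inhibition reaching at least a set limit at 20 µM in the primary screen, cut at about 59% in these data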;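 further: 0% = DMSO wells with substrate and 100% = DMSO wells lacking glucose-6-phosphate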
# HKDC1 inhibitor: HKDC1 hexokinase inhibitors, primary screen, biochemical, fluorescence, uHTS; Q2TB90; recombinant HKDC1, G6PDH/diaphorase resazurin coupled fluorescence; inhibition, % at 20 µM; actives 0.16% (n = 340,000); AID 493160, 2011;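 active means inhibition above about 35% when tested at 20 µM, limit read from the data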;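 further: plate controls were DMSO wells with enzyme for no effect and DMSO wells lacking enzyme for full effect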
# Target sequence (Q2TB90 whole entry, looked up): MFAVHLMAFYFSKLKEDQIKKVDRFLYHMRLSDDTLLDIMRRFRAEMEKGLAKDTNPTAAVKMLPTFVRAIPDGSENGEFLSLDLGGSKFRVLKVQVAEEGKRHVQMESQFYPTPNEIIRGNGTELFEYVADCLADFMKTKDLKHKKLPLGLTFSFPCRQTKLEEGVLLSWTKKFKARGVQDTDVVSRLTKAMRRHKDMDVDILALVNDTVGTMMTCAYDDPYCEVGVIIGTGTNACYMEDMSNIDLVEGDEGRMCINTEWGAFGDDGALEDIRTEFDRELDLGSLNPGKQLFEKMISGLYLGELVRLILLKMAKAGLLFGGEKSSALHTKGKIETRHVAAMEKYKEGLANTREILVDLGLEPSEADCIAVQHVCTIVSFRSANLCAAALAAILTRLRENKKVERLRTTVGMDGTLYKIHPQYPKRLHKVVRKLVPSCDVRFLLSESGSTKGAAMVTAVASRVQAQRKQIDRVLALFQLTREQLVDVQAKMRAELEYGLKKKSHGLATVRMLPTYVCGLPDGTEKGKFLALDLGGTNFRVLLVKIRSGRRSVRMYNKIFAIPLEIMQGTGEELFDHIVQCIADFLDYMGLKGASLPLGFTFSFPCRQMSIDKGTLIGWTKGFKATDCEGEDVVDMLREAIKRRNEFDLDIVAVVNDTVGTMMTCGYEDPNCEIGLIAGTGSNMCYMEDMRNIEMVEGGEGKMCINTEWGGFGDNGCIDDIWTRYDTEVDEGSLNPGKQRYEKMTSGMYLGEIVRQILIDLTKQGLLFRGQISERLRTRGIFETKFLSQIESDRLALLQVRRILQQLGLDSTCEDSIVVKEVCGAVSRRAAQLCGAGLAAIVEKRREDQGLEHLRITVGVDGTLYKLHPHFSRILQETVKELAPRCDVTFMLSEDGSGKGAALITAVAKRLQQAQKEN
#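 Test system: recombinant HKDC1 (HK5) hexokinase enzyme, produced in-house; Amount: enzyme 5 µg/mL final; Buffer or medium: Tris pH 8.0 buffer with MgCl2, Tween-20, BSA, BME; Reagent: glucose and ATP substrates; Doses: 20 µM test compound, 1% DMSO; Incubation: 90 min reaction incubation at room temperature, dark; Detection: resorufin fluorescence at 613 nm.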
# Diaph inh CS: diaphorase inhibitors and chemical oxidizers, primary screen, counter-screen for diaphorase-coupled primary assays, biochemical, uHTS, resorufin fluorescence; diaphorase resazurin-to-resorufin fluorescence, NADH, 16 min; bacterial (C. kluyveri) enzyme, not human; inhibition, % at 20 µM; actives 0.69% (n = 190,000); AID 1217, 2008;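 active means primary screen inhibition at 20 µM above a set limit, cut at about 50% in these data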;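 further: plate controls were DMSO with full reaction for no effect and wells lacking NADH for full effect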
#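 material = Clostridium kluyveri diaphorase enzyme | amount = 0.14 U/mL diaphorase, enzyme working solution | schedule = incubation 16 min, room temperature | detection = fluorescence of resorufin formed from resazurin, Ex 544/Em 590 nm | benchmarks = positive control minus NADH, DMSO neutral control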
# G6PDH CS: L. mesenteroides G6PDH inhibitors, counter-screen for G6PDH-coupled screening assays, biochemical, Leuconostoc mesenteroides enzyme | actives 0.12% (n = 200,000) | Purified L. mesenteroides G6PDH, diaphorase/resazurin coupled fluorescence, 45 min | glucose-6-phosphate dehydrogenase [Leuconostoc mesenteroides] | inhibition, % at 5 µM | AID 1020, 2008; in the data active means inhibition above about 50%
# * = called active by the depositor; / = no result shown. Only some compounds are listed: those with a hit (about 1.2% of all), similar ones and a draw of the others.
SMILES,Diaphorase act,PfGluPho inh,HKDC1 inhibitor,Diaph inh CS,G6PDH CS
Nc1c(C(=O)NC2CC2)sc2nc3c(c(-c4ccco4)c12)CC/C3=C/c1ccco1,0.1,36,28,87*,13
O=C(Nc1ccccc1)C1=C[C@@H](c2ccc(Br)cc2)C[C@@H](OCCCCO)O1,0.4,10,-1,63*,6
CC1CCC(NS(=O)(=O)c2ccc(Cl)nc2)CC1 (configuration not stated),/,-3,-3,/,/
CN=c1scc(-c2ccccc2F)n1/N=C/c1ccc(O)c(O)c1O,0.3,40,19,68*,5
O=C(O)c1cccc(-n2sc3ccccc3c2=O)c1,/,114*,5,/,/
COc1ccc(S(=O)(=O)/N=C2/C=CC(=O)C(C)=C2C)cc1,0.7,62*,52*,29,40
CCN1CCN(c2cc(N3CCN(C(=O)c4ccco4)CC3)c3c4c(onc24)-c2ccccc2C3=O)CC1,/,68*,18,/,/
Nc1nc2c(s1)COc1ccccc1-2,0.9,33,9,9,12
NC(=O)C1CCN(C2=C(NS(=O)(=O)c3ccccc3)C(=O)c3ccccc3C2=O)CC1,/,-4,15,/,/
Cc1ccc2c(c1)c(N=Nc1cccc(C(=O)O)c1)c(O)n2C,0.4,-5,0,59*,7
CCC(=O)OCCNc1cc(SCCC(=O)OC)c2nonc2c1[N+](=O)[O-],0.3,34,3,71*,-10
O=c1c2cc(F)ccc2sn1-c1ccccc1,/,114*,3,/,/
CCCc1nc2sc3c(=O)n(N)cnc3c2c2c1COC(C)(C)C2,1,/,/,4,-7
Cn1ncc(N=Cc2ccccc2)c1C(N)=O,0.8,-9,-5,16,11
O=C1CC(=Nc2ccc([N+](=O)[O-])cc2)NN1c1c(Cl)cc(Cl)cc1Cl,/,-14,/,/,/
CCN1CCc2c(sc(N)c2C#N)C1,0.9,6,4,11,-21
O=c1[nH]c2c(oc3ccccc32)c(=O)n1Cc1ccccc1,/,-8,-8,/,/
N#Cc1sc2nc(-c3ccccc3)cc(-c3ccco3)c2c1N,0.4,28,23,62*,-40
Cn1ccn(CCCCCCn2ccn(C)c2=S)c1=S,/,6,/,/,/
CN1CC2(Cc3c1ccc1ccccc31)C(=O)OC(C)(C)OC2=O,0.5,21,25,51*,7
O=c1c2c([N+](=O)[O-])cc([N+](=O)[O-])cc2sn1Cc1ccccc1,/,124*,3,/,/
Cc1ccccc1Oc1ccc2c(c1)[C@@H]1C[C@H](N(C)C(=O)c3ccco3)[C@H]([C@H](C)O)C(=O)N1CC2,/,7,/,/,/
Oc1ccc(Cl)cc1C=Nc1ccc2c3c(cccc13)CC2,0.4,40,5,60*,34
O=C(N/N=C/c1ccccc1Cl)c1nc2ccc([N+](=O)[O-])cc2c(=O)[nH]1,0.4,-3,6,58*,2
CN1C=C/C(=C\c2cc[n+](C)c3ccccc23)c2ccccc21,0.4,40,3,55*,60*
SMILES,Diaphorase act,PfGluPho inh,HKDC1 inhibitor,Diaph inh CS,G6PDH CS
CCOc1ccc(CNC(=O)C2CCN(S(=O)(=O)N3CCC(C)CC3)CC2)cc1OC,/,8,/,/,/
CC(=O)c1ccc(N2CCN(CC(=O)Nc3ccccc3C(=O)NC3CC3)CC2)c(F)c1,/,-7,-4,/,/
Oc1cc2c(cc1O)C(c1ccccc1)CNCC2 (configuration not stated),/,47,2,/,/
COc1ccc(CN(C(C)=O)c2cc(C)c([N+](=O)[O-])cc2OC)cc1OC,/,-4,/,/,/
Cc1cccc2cc3c(N)c(C#N)sc3nc12,0.7,40,8,31,5
CCCCCCCCCCCCCCCC(O)C(N)CO (configuration not stated),2.3*,-7,-7,-128,12
O=C(NC1CCCC1)c1sc(=S)n2c1[nH]c(=O)c1ccccc12,0.4,5,21,61*,10
Cc1ccc(NCc2ccc(O)c3ncccc23)cc1C,0.2,33,-12,78*,43
COc1ccc(-n2nnc3c(SC(C(C)=O)C(=O)N(C)C)ncnc32)cc1 (configuration not stated),/,64*,-3,/,/
Cc1cc(C)nc(NC(N)=NC(C)c2ccccc2)n1 (configuration not stated),1,5,-8,1,-1
O=C(Nc1ccc(S(=O)(=O)NC2=NCCCCC2)cc1)c1cccc(OC(F)F)c1,/,-10,/,/,/
Cc1cc(C)cc(-n2c(SCC(=O)NCc3ccc4c(c3)OCO4)nc3ccccc3c2=O)c1,0.9,5,-8,15,-9
CC(Cl)C(=O)c1ccc2c(c1)CCN2C(=O)C1CC1 (configuration not stated),0.4,-7,-3,62*,6
N#Cc1c(N)sc(=S)c2c1CCN(Cc1ccccc1)C2,0.2,/,/,82*,-45
[O-]/[N+](=C\c1ccncc1)c1ccc(Br)cc1,0.9,91*,0,9,5
CN(C)C=Nc1c(Br)cc(Br)c2nonc12,0.4,31,10,62*,44
Cc1cc(NC(=O)CSc2nc3cc(Cl)ccc3s2)no1,0.9,-8,-5,10,1
CNc1ncnc(Sc2nc(N)nc3nc[nH]c23)c1[N+](=O)[O-],/,12,5,/,/
O=C(Nc1ccccc1)c1nc2ccccc2s1,0.9,50,-5,13,8
CCN1/C(=C/c2ccc3cc(C)ccc3[n+]2CC)Sc2ccc3sccc3c21,/,61*,2,/,/
CC1(C)CC(NS(=O)(=O)c2ccc3ccccc3c2)CC(C)(C)N1,/,-14,2,/,/
CN(C)c1cccc(C(=O)N2CCCC(CCC(=O)NCc3ccccc3F)C2)c1 (configuration not stated),/,-5,-3,/,/
CC1=C(C(=O)N(C)C)CC(CC(=O)NCCCN(C)C)C(=O)N1Cc1ccccc1 (configuration not stated),/,-10,/,/,/
CC(C)N(CC#CCC(O)(c1ccccc1)C1CCCC1)CCO (configuration not stated),0.4,0,7,60*,12
C[C@@H]1CN([C@@H](C)CO)C(=O)c2cc(NC(=O)C3CC3)ccc2O[C@@H]1CN(C)Cc1ccc(Cl)c(Cl)c1,/,8,1,/,/
Cc1ccc(S(=O)(=O)/N=C2\C(=O)c3ccccc3C([O-])=C2n2cc[n+](CCC(C)C)c2)cc1,0.9,44,0,12,53*
CCN(CC)C(=O)C1=C(C)N(Cc2ccc(OC)cc2)C(=O)C(CC(=O)NC2CC2)C1 (configuration not stated),/,-16,/,/,/
Oc1cc2c(cc1O)[C@@H](c1ccccc1)CNCC2,0.6,69*,-5,38,24
COC(=O)CCC(=O)OC1(C)C(=O)C=C2C=C(C3CC3)N(CCCCO)C=C2C1=O (configuration not stated),/,52,20,/,/
